Laboratory results taken from ChEMBL document CHEMBL1125014, “Synthesis and structure-activity relationships of new 9-N-alkyl derivatives of 9(S)-erythromycylamine” (1990).
Converted amounts (≈) assume the structure as drawn.

Columns and labels:
[1] = test system: Mus musculus; test: ED50 value was measured by sc administration against streptococcus pyogenes infection in mice (in vivo, in experiment 3); format: functional
[2] = species: Rattus norvegicus; test: Fluid concentration in urine was determined in rats at 0.5 hr; format: functional
How it was run: (§1)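 Rats dosed by gavage at 20 mg/kg; lung, liver, kidney, urine and serum sampled at 0.5, 1, 2, 4 and 6 h after dosing. Antibiotic measured by microbiological assay with Micrococcus luteus seeded in Antibiotic Medium 1. Zone sizes were read against the standard curve for the same compound. Each value is the average of three rats per time point.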

[3] = species: Rattus norvegicus; test: Fluid concentration in urine was determined in rats at 1 hr; format: functional; how it was run: as §1
[4] = species: Rattus norvegicus; test: Fluid concentration in urine was determined in rats at 2 hr; format: functional; how it was run: as §1
[5] = species: Rattus norvegicus; test: Fluid concentration in urine was determined in rats at 4 hr; format: functional; how it was run: as §1
[6] = species: Rattus norvegicus; test: Fluid concentration in kidney tissue was determined in rats at 2 hr; format: functional
How it was run: (§2)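 Rats were gavaged at 20 mg/kg and tissues sampled 0.5–6 h after dosing. Drug was assayed microbiologically with Micrococcus luteus seeded in Antibiotic Media 1. Zone sizes were read against each compound's own standard curve. Values are the mean of three rats per time point, in μg/g.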

[7] = species: Rattus norvegicus; test: Fluid concentration in kidney tissue was determined in rats at 4 hr; format: functional; how it was run: as §2
[8] = species: Rattus norvegicus; test: Fluid concentration in liver tissue was determined in rats at 2 hr; format: functional; how it was run: as §1
[9] = species: Rattus norvegicus; test: Fluid concentration in serum was determined in rats at 0.5 hr; format: functional; how it was run: as §1
[10] = species: Rattus norvegicus; test: Fluid concentration in serum was determined in rats at 1 hr; format: functional; how it was run: as §1
[11] = test system: Rattus norvegicus; test: Plasma concentration in rats was determined by subcutaneous administration, 20 mg/kg at 2 hr; format: functional, organism-based; design: dose 20 mg/kg
How it was run: (§3)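 Peripheral plasma antibiotic levels in rats given 20 mg/kg orally or subcutaneously. Plasma was sampled at timed points after dosing. Levels were measured by microbiological agar assay with Micrococcus luteus seeded in Antibiotic Media 1, reading zone sizes, and were calculated from a standard curve for the appropriate compound. Each value is the average of three rats per time point, in μg/mL.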

[12] = test system: Rattus norvegicus; test: Plasma concentration in rats was determined by oral administration, 20 mg/kg at 1 hr; format: functional, organism-based; design: dose 20 mg/kg; how it was run: as §3
[13] = test system: Rattus norvegicus; test: Plasma concentration in rats was determined by oral administration, 20 mg/kg at 2 hr; format: functional, organism-based; design: dose 20 mg/kg; how it was run: as §3
[14] = test system: Rattus norvegicus; test: Plasma concentration in rats was determined by oral administration, 20 mg/kg at 4 hr; format: functional, organism-based; design: dose 20 mg/kg; how it was run: as §3
[15] = test system: Rattus norvegicus; test: Plasma concentration in rats was determined by oral administration, 20 mg/kg at 8 hr; format: functional, organism-based; design: dose 20 mg/kg; how it was run: as §3
[16] = species: Rattus norvegicus; test: Fluid concentration in serum was determined in rats at 2 hr; format: functional; how it was run: as §1
[17] = species: Mus musculus
[18] = species: Mus musculus; remark: listed apart in the source
[19] = species: Mus musculus; remark: listed apart in the source
[20] = species: Mus musculus; remark: listed apart in the source
[21] = species: Rattus norvegicus
[22] = species: Rattus norvegicus; remark: listed apart in the source
[23] = species: Rattus norvegicus; remark: listed apart in the source
[24] = species: Rattus norvegicus; remark: listed apart in the source
[25] = test system: Mus musculus; test: ED50 value was measured by sc administration against streptococcus pyogenes infection in mice (in vivo, in experiment 2); format: functional
How it was run: (§4)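 Infected mice were dosed orally or subcutaneously at 1 and 5 h postinfection, 0.25 mL of antibiotic solution in 10% aqueous ethanol per dose. Tartaric acid was added where needed for solubility. Several dose concentrations were tested to give the ED50.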

[26] = test system: Mus musculus; test: ED50 value was measured by po administration against streptococcus pyogenes infection in mice (in vivo, in experiment 2); format: functional; how it was run: as §4
[27] = test system: Mus musculus; test: ED50 value was measured by sc administration against staphylococcus aureus infection in mice (in vivo, in experiment 2); format: functional; how it was run: as §4
[28] = test system: Mus musculus; test: ED50 value was measured by sc administration against streptococcus pneumoniae infection in mice (in vivo, in experiment 2); format: functional; how it was run: as §4
[29] = test system: Mus musculus; test: Plasma concentration in mice was determined by oral administration, 20 mg/kg at 1 h; format: functional, organism-based; design: dose 20 mg/kg
How it was run: (§5)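 Mice given 20 mg/kg orally or subcutaneously; peripheral plasma sampled at 5, 20 and 40 min and at 1, 2 and 4 h after dosing. Microbiological assay used Micrococcus luteus seeded in Antibiotic Medium 1, with zone sizes converted by the compound's own standard curve. Each value is the average of five mice per time point.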

[30] = test system: Mus musculus; test: Plasma concentration in mice was determined by oral administration, 20 mg/kg at 2 h; format: functional, organism-based; design: dose 20 mg/kg; how it was run: as §5
[31] = test system: Mus musculus; test: Plasma concentration in mice was determined by oral administration, 20 mg/kg at 20 min; format: functional, organism-based; design: dose 20 mg/kg; how it was run: as §5
[32] = test system: Mus musculus; test: Plasma concentration in mice was determined by oral administration, 20 mg/kg at 4 h; format: functional, organism-based; design: dose 20 mg/kg; how it was run: as §5
[33] = test system: Mus musculus; test: Plasma concentration in mice was determined by oral administration, 20 mg/kg at 40 min; format: functional, organism-based; design: dose 20 mg/kg; how it was run: as §5
[34] = test system: Mus musculus; test: Plasma concentration in mice was determined by oral administration, 20 mg/kg at 5 min; format: functional, organism-based; design: dose 20 mg/kg; how it was run: as §5
[35] = species: Rattus norvegicus; test: Fluid concentration in urine tissue was determined in rats at 6 h; format: functional; how it was run: as §1
[36] = species: Rattus norvegicus; test: Fluid concentration in kidney tissue was determined in rats at 0.5 h; format: functional; how it was run: as §2
[37] = species: Rattus norvegicus; test: Fluid concentration in kidney tissue was determined in rats at 1 h; format: functional; how it was run: as §2
[38] = species: Rattus norvegicus; test: Fluid concentration in kidney tissue was determined in rats at 4 h; format: functional; how it was run: as §2
[39] = species: Rattus norvegicus; test: Fluid concentration in kidney tissue was determined in rats at 6 h; format: functional; how it was run: as §2
[40] = species: Rattus norvegicus; test: Fluid concentration in liver tissue was determined in rats at 2 h; format: functional; how it was run: as §1
[41] = species: Rattus norvegicus; test: Fluid concentration in liver tissue was determined in rats at 4 h; format: functional; how it was run: as §1
[42] = species: Rattus norvegicus; test: Fluid concentration in serum tissue was determined in rats at 1 h; format: functional; how it was run: as §1
[43] = species: Rattus norvegicus; test: Fluid concentration in serum tissue was determined in rats at 2 h; format: functional; how it was run: as §1
[44] = species: Rattus norvegicus; test: Fluid concentration in serum tissue was determined in rats at 4 h; format: functional; how it was run: as §1
[45] = species: Rattus norvegicus; test: Fluid concentration in serum tissue was determined in rats at 6 h; format: functional; how it was run: as §1
[46] = species: Rattus norvegicus; test: Fluid concentration in urine tissue was determined in rats at 0.5 h; format: functional; how it was run: as §1
[47] = species: Rattus norvegicus; test: Fluid concentration in urine tissue was determined in rats at 1 h; format: functional; how it was run: as §1
[48] = species: Rattus norvegicus; test: Fluid concentration in urine tissue was determined in rats at 2 h; format: functional; how it was run: as §1
[49] = species: Rattus norvegicus; test: Fluid concentration in urine tissue was determined in rats at 4 h; format: functional; how it was run: as §1
[50] = test system: Rattus norvegicus; test: Plasma concentration in rats was determined by subcutaneous administration, 20 mg/kg at 2 h; format: functional, organism-based; design: dose 20 mg/kg; how it was run: as §3
[51] = test system: Rattus norvegicus; test: Plasma concentration in rats was determined by subcutaneous administration, 20 mg/kg at 20 min; format: functional, organism-based; design: dose 20 mg/kg; how it was run: as §3
[52] = test system: Rattus norvegicus; test: Plasma concentration in rats was determined by subcutaneous administration, 20 mg/kg at 40 min; format: functional, organism-based; design: dose 20 mg/kg; how it was run: as §3
[53] = test system: Rattus norvegicus; test: Plasma concentration in rats was determined by subcutaneous administration, 20 mg/kg at 5 min; format: functional, organism-based; design: dose 20 mg/kg; how it was run: as §3
[54] = test system: Enterococcus faecalis; test: MIC value was measured against streptococcus faecalis.; format: functional
[55] = species: Rattus norvegicus; remark: listed apart in the source
[56] = species: Rattus norvegicus; remark: listed apart in the source

With `CC[C@H]1OC(=O)[C@H](C)[C@@H](O[C@H]2C[C@@](C)(OC)[C@@H](O)[C@H](C)O2)[C@H](C)[C@@H](O[C@@H]2O[C@H](C)C[C@H](N(C)C)[C@H]2O)[C@](C)(O)C[C@@H](C)C(=O)[C@H](C)[C@@H](O)[C@]1(C)O` [ERYTHROMYCIN] the ED50 [1] was 2.8 mg/kg, the Activity [2] was 7.5 µg/mL and the Activity [3] was 10.8 µg/mL. For the same compound, the Activity [4] was 2.5 µg/mL, the Activity [5] was 8.8 µg/mL and the Activity [6] was 0 µg/mL. For the same compound, the Activity [7] was 0 µg/mL, the Activity [8] was 0.04 µg/mL and the Activity [9] was 0.01 µg/mL. For the same compound, the Activity [10] was 0.4 µg/mL, the Plasma concentration [11] was 1.06 µg/mL and the Plasma concentration [12] was 0.04 µg/mL. The Plasma concentration [13] was 0.03 µg/mL, the Plasma concentration [14] was 0.02 µg/mL and the Plasma concentration [15] was 0.01 µg/mL. The Activity [16] was 0 µg/mL, the Plasma concentration [17] was 0 µg/mL and the Plasma concentration [18] was 0.01 µg/mL. It also gave a Plasma concentration [19] of 0 µg/mL, a Plasma concentration [20] of 0.01 µg/mL and a Plasma concentration [21] of 1.31 µg/mL. It also gave a Plasma concentration [22] of 1.16 µg/mL, a Plasma concentration [23] of 4.2 µg/mL and a Plasma concentration [24] of 0 µg/mL.
With `CCCN[C@@H]1[C@H](C)[C@@H](O)[C@](C)(O)[C@@H](CC)OC(=O)[C@H](C)[C@@H](OC2CC(C)(OC)C(O)C(C)O2)[C@H](C)[C@@H](OC2OC(C)CC(N(C)C)C2O)[C@](C)(O)C[C@H]1C` (stereo partly specified) the ED50 [25] was 1.4 mg/kg, the ED50 [26] was 6 mg/kg and the ED50 [27] was 2.1 mg/kg. For the same compound, the ED50 [28] was 2.1 mg/kg, the Plasma concentration [29] was 0.08 µg/mL and the Plasma concentration [30] was 0.07 µg/mL. The Plasma concentration [31] was 0.01 µg/mL, the Plasma concentration [32] was 0.06 µg/mL and the Plasma concentration [33] was 0.036 µg/mL. For the same compound, the Plasma concentration [34] was 0 µg/mL, the Activity [35] was 11.3 µg/mL and the Activity [36] was 0.1 µg/mL. For the same compound, the Activity [37] was 0.31 µg/mL, the Activity [38] was 4.28 µg/mL and the Activity [39] was 3.21 µg/mL. It also gave an Activity [40] of 2.99 µg/mL, an Activity [41] of 3.06 µg/mL and an Activity [42] of 0.04 µg/mL. It also gave an Activity [43] of 0.23 µg/mL, an Activity [44] of 0.12 µg/mL and an Activity [45] of 0.05 µg/mL. The Activity [46] was 3.92 µg/mL, the Activity [47] was 3.78 µg/mL and the Activity [48] was 4.8 µg/mL. The Activity [49] was 18.63 µg/mL, the Plasma concentration [50] was 0.18 µg/mL and the Plasma concentration [51] was 0.07 µg/mL. It also gave a Plasma concentration [52] of 0.14 µg/mL, a Plasma concentration [53] of 0.04 µg/mL and an MIC [54] of 0.12 µg/mL (≈ 0.154 µM). It also gave a Plasma concentration [55] of 0.01 µg/mL and a Plasma concentration [56] of 0.08 µg/mL.
